Data from ChEMBL document CHEMBL5661979, “Pharmacological inhibition of BMK1 suppresses tumor growth through promyelocytic leukemia protein” (Cancer Cell, 2010).
The source made the active and inactive calls. No cut-off for these calls is given here.

How the values were obtained:
[1] = biological target: Mitogen-activated protein kinase 4 (Homo sapiens, UniProt P31152); test: Inhibition of ERK4 in human HeLa cells lysate at 50 uM pre incubated for 15 mins followed by ATP acyl phosphate probe addition and measured after 10 mins by LC-MS/MS analysis relative to control; type: subcellular; conditions: time 25.0 min
Mitogen-activated protein kinase 4, sequence (P31152 whole entry): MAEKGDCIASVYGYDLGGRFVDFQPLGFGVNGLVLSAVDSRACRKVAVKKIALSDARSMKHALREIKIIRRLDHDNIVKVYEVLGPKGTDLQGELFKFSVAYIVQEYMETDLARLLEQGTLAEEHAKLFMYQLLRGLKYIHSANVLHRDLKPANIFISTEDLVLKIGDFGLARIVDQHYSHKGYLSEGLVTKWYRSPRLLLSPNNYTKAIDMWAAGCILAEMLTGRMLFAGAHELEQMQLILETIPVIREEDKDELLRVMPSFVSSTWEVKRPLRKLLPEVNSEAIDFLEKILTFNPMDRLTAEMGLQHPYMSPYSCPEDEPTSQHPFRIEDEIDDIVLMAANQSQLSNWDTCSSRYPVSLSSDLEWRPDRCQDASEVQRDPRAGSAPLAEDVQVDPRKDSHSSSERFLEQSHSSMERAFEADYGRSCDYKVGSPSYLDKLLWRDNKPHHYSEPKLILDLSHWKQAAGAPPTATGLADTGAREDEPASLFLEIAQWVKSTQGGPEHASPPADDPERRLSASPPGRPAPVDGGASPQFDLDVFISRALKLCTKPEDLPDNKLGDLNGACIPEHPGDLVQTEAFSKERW

[2] = biological target: Mitogen-activated protein kinase 14 (Homo sapiens, UniProt Q16539); test: Inhibition of p38a in human HeLa cells lysate at 50 uM pre incubated for 15 mins followed by ATP acyl phosphate probe addition and measured after 10 mins by LC-MS/MS analysis relative to control; type: subcellular; conditions: time 25.0 min
Mitogen-activated protein kinase 14, sequence (Q16539 whole entry): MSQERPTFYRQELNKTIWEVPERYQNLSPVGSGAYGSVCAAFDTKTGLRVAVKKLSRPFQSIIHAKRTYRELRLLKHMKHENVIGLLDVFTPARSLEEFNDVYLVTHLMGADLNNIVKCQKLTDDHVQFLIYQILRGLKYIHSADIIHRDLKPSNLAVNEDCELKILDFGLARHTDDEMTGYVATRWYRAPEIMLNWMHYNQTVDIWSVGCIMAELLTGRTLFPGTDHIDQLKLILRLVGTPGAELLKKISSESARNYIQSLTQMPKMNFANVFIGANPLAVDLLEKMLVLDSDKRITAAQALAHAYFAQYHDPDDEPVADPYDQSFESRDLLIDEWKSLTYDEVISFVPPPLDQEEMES

[3] = Inhibition of PCTAIRE2/3 in human HeLa cells lysate at 2 uM pre incubated for 15 mins followed by ADP acyl phosphate probe addition and measured after 10 mins by LC-MS/MS analysis relative to control; conditions: 25 min, condition cancer
[4] = Inhibition of MAP3K2/MAP3K3 in human HeLa cells lysate at 2 uM pre incubated for 15 mins followed by ADP acyl phosphate probe addition and measured after 10 mins by LC-MS/MS analysis relative to control; conditions: 25 min, condition cancer
[5] = biological target: T1, Serine/threonine-protein kinase D3 (Homo sapiens) (UniProt O94806); test: Inhibition of PKD3 in human HeLa cells lysate at 50 uM pre incubated for 15 mins followed by ADP acyl phosphate probe addition and measured after 10 mins by LC-MS/MS analysis relative to control; type: subcellular; conditions: time 25.0 min
T1 sequence (whole entry): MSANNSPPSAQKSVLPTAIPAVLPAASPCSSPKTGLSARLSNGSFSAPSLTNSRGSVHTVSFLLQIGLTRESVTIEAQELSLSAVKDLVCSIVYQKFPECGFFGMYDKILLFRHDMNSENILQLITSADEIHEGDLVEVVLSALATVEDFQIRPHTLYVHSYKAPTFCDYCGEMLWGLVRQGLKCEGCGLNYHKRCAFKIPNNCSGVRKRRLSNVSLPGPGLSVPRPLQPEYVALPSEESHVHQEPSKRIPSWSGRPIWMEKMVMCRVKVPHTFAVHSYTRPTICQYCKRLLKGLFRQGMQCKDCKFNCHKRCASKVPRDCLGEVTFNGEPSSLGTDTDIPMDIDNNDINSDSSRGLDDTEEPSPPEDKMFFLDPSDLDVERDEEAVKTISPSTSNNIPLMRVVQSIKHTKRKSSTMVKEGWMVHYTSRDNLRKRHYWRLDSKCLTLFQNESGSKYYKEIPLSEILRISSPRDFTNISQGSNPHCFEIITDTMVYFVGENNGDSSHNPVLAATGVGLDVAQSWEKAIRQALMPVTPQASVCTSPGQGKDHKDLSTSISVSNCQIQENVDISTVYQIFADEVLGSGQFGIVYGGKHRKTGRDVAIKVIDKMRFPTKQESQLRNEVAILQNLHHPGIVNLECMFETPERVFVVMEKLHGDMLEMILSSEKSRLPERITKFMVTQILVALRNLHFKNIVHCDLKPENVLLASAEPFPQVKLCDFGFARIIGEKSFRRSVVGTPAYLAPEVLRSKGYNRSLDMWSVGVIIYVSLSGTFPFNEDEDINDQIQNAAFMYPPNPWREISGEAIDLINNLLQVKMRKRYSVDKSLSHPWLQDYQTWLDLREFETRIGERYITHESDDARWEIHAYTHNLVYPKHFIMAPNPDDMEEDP

[6] = biological target: T2, Phosphatidylinositol 5-phosphate 4-kinase type-2 alpha (Homo sapiens) (UniProt P48426); test: Inhibition of PIP5K2A LIP1 site in human HeLa cells lysate at 50 uM pre incubated for 15 mins followed by ADP acyl phosphate probe addition and measured after 10 mins by LC-MS/MS analysis relative to control; type: subcellular; conditions: time 25.0 min
T2 sequence (whole entry): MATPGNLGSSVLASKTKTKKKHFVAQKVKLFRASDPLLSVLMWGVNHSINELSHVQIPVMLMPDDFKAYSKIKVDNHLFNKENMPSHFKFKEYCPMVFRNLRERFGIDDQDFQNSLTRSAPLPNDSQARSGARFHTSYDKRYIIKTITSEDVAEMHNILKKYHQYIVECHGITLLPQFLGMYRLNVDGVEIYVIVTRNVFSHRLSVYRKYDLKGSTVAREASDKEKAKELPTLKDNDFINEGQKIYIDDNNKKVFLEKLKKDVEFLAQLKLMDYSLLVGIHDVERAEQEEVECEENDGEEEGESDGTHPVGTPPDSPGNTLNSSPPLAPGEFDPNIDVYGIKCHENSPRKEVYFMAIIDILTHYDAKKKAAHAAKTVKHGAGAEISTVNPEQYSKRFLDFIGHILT

HeLa [7] = test: Antitumor activity against human HeLa cells xenografted in NOD/SCID mouse assessed as reduction tumor growth at 50 mg/kg, ip administered for 28 days; type: functional, organism-based; conditions: time 28.0 day
Outline: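 HeLa cells (5×10^5, in DMEM) were injected s.c. into the right flank of 6-week-old Nod/Scid mice on day 0. Dosing was 50 mg/kg i.p. twice daily, starting on day 1, 7 or 14 and continuing to day 28; controls received carrier. 6 mice per treated group. Tumors were measured every 2–3 days.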

[8] = biological target: Cyclin-dependent kinase 11B (Homo sapiens, UniProt P21127); test: Inhibition of PITSLRE in human HeLa cells lysate pre incubated for 15 mins followed by ATP acyl phosphate probe addition and measured after 10 mins by LC-MS/MS analysis; type: subcellular
Cyclin-dependent kinase 11B, sequence (P21127 whole entry): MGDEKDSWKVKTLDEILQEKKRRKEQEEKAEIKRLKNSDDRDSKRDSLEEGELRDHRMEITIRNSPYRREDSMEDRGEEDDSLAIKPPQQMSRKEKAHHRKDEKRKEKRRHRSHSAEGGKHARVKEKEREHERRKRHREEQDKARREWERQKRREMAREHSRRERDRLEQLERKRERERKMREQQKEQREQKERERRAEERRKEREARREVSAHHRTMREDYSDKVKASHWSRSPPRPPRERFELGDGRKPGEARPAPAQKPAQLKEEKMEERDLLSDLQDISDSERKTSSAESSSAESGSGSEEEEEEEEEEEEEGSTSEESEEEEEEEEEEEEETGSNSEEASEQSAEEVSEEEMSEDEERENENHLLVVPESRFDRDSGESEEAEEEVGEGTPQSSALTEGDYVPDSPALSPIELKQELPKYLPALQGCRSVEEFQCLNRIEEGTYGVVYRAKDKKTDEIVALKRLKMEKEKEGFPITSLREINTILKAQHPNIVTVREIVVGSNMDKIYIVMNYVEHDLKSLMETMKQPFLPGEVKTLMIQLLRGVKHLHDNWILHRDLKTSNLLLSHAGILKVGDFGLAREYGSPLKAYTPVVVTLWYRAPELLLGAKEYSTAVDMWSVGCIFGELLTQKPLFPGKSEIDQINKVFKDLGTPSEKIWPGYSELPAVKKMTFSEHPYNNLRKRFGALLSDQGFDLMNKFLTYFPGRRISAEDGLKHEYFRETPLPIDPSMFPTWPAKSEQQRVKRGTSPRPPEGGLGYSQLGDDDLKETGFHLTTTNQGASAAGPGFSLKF

HeLa [9] = test: Antiproliferative activity against human HeLa cells assessed as reduction in cell viability at 5 uM after 48 hrs by MTT assay; type: functional, cell-based
Outline: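 HeLa cells were infected with empty adenovirus or adenovirus encoding dominant-negative BMK1(AEF). After 24 hr they were treated with or without 5 μM drug for 48 hr and read by MTT. % growth inhibition = (1 − MTT of group / MTT of Ad-EV-only cells) × 100. n = 3.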

[10] = Cardiotoxicity in C57Bl/6 mouse assessed as vasculature instability in heart at 50 mg/kg, ip for 14 days by TUNEL assay; type: toxicity, organism-based; conditions: in vivo, 336 h, time 14 day
Outline: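 Mice were dosed i.p. at 50 mg/kg over 14 days. Heart sections from treated and control mice were stained by immunofluorescence for CD31 and by TUNEL, with DNase-treated sections as the TUNEL positive control.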

[11] = biological target: Mitogen-activated protein kinase 1 (Homo sapiens, UniProt P28482); test: Inhibition of ERK2 in human HeLa cells lysate pre incubated for 15 mins followed by ATP acyl phosphate probe addition and measured after 10 mins by LC-MS/MS analysis; type: subcellular
Mitogen-activated protein kinase 1, sequence (P28482 whole entry): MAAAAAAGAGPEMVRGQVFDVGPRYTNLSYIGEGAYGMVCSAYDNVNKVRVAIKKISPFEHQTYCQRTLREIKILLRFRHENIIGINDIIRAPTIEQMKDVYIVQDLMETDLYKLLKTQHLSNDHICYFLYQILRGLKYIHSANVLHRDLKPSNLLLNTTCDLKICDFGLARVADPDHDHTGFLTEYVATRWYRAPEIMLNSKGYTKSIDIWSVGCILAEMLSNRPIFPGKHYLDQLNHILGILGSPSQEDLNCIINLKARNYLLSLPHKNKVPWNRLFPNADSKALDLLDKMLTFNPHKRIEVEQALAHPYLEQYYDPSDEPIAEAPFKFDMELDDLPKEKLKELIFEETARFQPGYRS

[12] = biological target: Epidermal growth factor receptor (Homo sapiens, UniProt P00533); test: Inhibition of EGFR in human HeLa cells lysate at 2 uM pre incubated for 15 mins followed by ATP acyl phosphate probe addition and measured after 10 mins by LC-MS/MS analysis relative to control; type: subcellular; conditions: time 25.0 min
Epidermal growth factor receptor, sequence (P00533 whole entry): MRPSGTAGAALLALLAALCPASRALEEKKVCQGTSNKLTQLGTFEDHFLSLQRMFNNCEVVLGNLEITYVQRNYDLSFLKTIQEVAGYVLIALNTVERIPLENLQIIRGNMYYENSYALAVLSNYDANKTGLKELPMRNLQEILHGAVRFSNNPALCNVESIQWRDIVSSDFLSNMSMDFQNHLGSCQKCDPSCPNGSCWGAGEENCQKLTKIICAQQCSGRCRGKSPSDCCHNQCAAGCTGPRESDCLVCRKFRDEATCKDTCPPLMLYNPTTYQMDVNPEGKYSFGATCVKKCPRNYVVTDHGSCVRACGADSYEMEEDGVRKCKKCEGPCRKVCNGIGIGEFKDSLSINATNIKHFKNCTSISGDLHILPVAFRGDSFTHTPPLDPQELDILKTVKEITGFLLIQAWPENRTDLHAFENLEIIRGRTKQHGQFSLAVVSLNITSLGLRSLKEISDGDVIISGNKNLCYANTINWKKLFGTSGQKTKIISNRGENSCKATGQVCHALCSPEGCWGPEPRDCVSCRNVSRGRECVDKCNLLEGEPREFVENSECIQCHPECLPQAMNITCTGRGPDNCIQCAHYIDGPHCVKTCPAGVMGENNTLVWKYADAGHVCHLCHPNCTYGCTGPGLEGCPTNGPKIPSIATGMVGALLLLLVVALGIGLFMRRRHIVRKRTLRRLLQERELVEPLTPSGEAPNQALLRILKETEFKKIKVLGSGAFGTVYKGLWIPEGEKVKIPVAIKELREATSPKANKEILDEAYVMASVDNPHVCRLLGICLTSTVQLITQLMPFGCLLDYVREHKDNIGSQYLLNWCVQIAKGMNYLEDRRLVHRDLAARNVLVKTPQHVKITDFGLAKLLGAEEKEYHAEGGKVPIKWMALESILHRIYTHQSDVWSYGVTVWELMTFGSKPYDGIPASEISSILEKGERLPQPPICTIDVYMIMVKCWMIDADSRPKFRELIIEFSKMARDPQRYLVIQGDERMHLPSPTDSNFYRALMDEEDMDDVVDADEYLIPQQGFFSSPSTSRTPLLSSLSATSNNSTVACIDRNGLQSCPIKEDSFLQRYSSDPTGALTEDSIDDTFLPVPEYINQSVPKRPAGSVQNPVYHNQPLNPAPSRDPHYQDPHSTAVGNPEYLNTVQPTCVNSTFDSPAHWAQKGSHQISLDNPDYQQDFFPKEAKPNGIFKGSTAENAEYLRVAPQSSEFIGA

[13] = biological target: T3, Phosphatidylinositol 5-phosphate 4-kinase type-2 alpha (Homo sapiens, UniProt P48426); test: Inhibition of PIP5K2A LIP1 site in human HeLa cells lysate pre incubated for 15 mins followed by ADP acyl phosphate probe addition and measured after 10 mins by LC-MS/MS analysis; type: subcellular
T3 sequence (P48426 whole entry): T2 sequence (whole entry)

Structure (SMILES): CCOc1cc(N2CCC(O)CC2)ccc1Nc1ncc2c(n1)N(C)c1ccccc1C(=O)N2C
- inhibition [1]: 28.7%
- inhibition [2]: 31.4%
- inhibition at 2 µM [3]: 10.1%
- inhibition at 2 µM [4]: 4.6%
- inhibition [5]: -0.5%
- inhibition [6]: 16.2%
- Activity (HeLa [7]): Active
- IC50 [8]: > 50 µM
- Activity (HeLa [9]): Active
- Activity [10]: Non-Toxic
- IC50 [11]: > 50 µM
- inhibition [12]: 2.5%
- IC50 [13]: > 50 µM
